Our source for the IC50 and GI50 values is ChEMBL document CHEMBL1153527, “Discovery of a novel series of quinolone and naphthyridine derivatives as potential topoisomerase I inhibitors by scaffold modification” (J Med Chem, 2009).

One assay relates to KB. As to the kind of experiment: Cytotoxicity against human KB cells after 48 hrs by MTT assay. The format is functional, cell-based. (Tetrazolium dyes change colour on reduction, which living cells bring about.)
Another assay relates to Bel-7402. In words: Cytotoxicity against human Bel7402 cells after 48 hrs by MTT assay. Conditions: Bel-7402, 48 h. The format is functional, cell-based.
Another assay relates to A2780. In words: Cytotoxicity against human A2780 cells after 48 hrs by MTT assay. The format is functional, cell-based. Conditions: A2780, 48 h.
Assay [1] in a line: Cytotoxicity against estrogen receptor-negative human […] cells expressing p53 mutant after 48 hrs by SRB assay. The format is functional, cell-based. The procedure, abridged: (§1)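 Cell lines came from CCRC, Taiwan. Cells were seeded at about 5 × 10^3 per well and left overnight. They were then given serum-free medium containing 0-10 μM compound (0.08-10 μM serial dilutions) for 48 h at 37 °C. Cells were fixed with TCA (10% final), stained with SRB (0.4% final), and the dye was dissolved in 10 mM Tris with A515 read. IC50 was taken from a fitted log concentration-response curve.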
Background: The SRB assay estimates cell density from bound dye.

The subject of a further assay is THP-1. In words: Cytotoxicity against human THP1 cells expressing p53 mutant after 48 hrs by SRB assay. The format is functional, cell-based. Particulars: THP-1, 48 h.
The next assay has as its system HepG2. As to the kind of experiment: Cytotoxicity against human HepG2 cells expressing wild type p53 after 48 hrs by SRB assay. Particulars: HepG2, 48 h. The class given is functional, cell-based. In outline: as §1
The subject of another assay is HT-29. As to the kind of experiment: Cytotoxicity against human HT-29 cells expressing p53 mutant after 48 hrs by SRB assay. Particulars: HT-29, 48 h. The class given is functional, cell-based. In outline:
as §1

A further assay has as its system PC-3. As to the kind of experiment: Cytotoxicity against p53-deficient human PC3 cells after 48 hrs by SRB assay. The class given is functional, cell-based. Conditions: PC-3, 48 h. The procedure, abridged: as §1
The next assay relates to A549. In words: Cytotoxicity against human A549 cells expressing wild type p53 after 48 hrs by SRB assay. Particulars: A549, 48 h. The format is functional, cell-based. The procedure, abridged:
as §1

The test system of another assay is HeLa. As to the kind of experiment: Cytotoxicity against p53-deficient human HeLa cells after 48 hrs by SRB assay. The format is functional, cell-based. The procedure, abridged:
as §1

In another assay the test system is AGS. As to the kind of experiment: Cytotoxicity against human AGS cells expressing wild type p53 after 48 hrs by SRB assay. The format is functional, cell-based. In outline:
as §1

The nature of assay [2]: Cytotoxicity against p53-deficient human Hep3B cells after 48 hrs by SRB assay. The format is functional, cell-based, Hep 3B2. The procedure, abridged: as §1
Another assay deals with MCF7. As to the kind of experiment: Cytotoxicity against estrogen receptor-positive human MCF7 cells expressing wild type p53 after 48 hrs by SRB assay. The class given is functional, cell-based. Particulars: MCF7, 48 h. In outline: as §1
In the next assay the test system is U-937. As to the kind of experiment: Cytotoxicity against human U937 cells expressing p53 mutant after 48 hrs by SRB assay. The format is functional, cell-based. Particulars: U-937, 48 h.
The next assay has as its system K562. As to the kind of experiment: Cytotoxicity against p53-deficient human K562 cells after 48 hrs by SRB assay. The format is functional, cell-based. Particulars: K562, 48 h.

SMILES strings stand for the structures.

For orientation: IC50 means the midpoint of a concentration-inhibition curve. Read a high IC50 as a need for much substance. In the case of `CCn1cc(-c2nc3ccccc3o2)c(=O)c2cc(F)c(N3CCN(C)CC3)cc21`, the IC50 with KB was found to be 87.4 µM; in the assay with Bel-7402, 2 µM; in the assay with A2780 it was 0.7 µM.
For the compound `CCn1cc(-c2nc3ccc(Cl)cc3[nH]2)c(=O)c2cc(F)c(N3CCNCC3)nc21`, the IC50 in the assay on KB was found to be 10.3 µM; in the assay on Bel-7402, 21.5 µM; with A2780 it was 6.3 µM.
What is called GI50 is the concentration that inhibits growth by half. The low end stands for greater sensitivity of the cells, the high end for lower sensitivity of the cells. As to `CCn1cc(-c2nc3ccc(N)cc3[nH]2)c(=O)c2cc(F)c(N3CCN(C)CC3)cc21`, the IC50 in the assay on KB is more than 50 µM; in [1], more than 10 µM; in the assay on THP-1, more than 10 µM; with HepG2, more than 10 µM; in the assay on HT-29, more than 10 µM; with PC-3, more than 10 µM. The IC50 in the assay on Bel-7402 was more than 50 µM; in the assay on A2780, more than 50 µM; with A549, more than 10 µM; in the assay on HeLa, more than 10 µM; with AGS, more than 10 µM; in assay [2], more than 10 µM. Also, the IC50 in the assay on MCF7, in the assay on U-937 and in the assay on K562 was more than 10 µM each time. The GI50 in assay [1] was more than 10 µM; with HepG2, more than 10 µM; with HT-29, more than 10 µM; in the assay on PC-3 it was more than 10 µM; in the assay with A549 it was 1 µM; in the assay on HeLa, more than 10 µM. Also, the GI50 is 10 µM in the assay on AGS, more than 10 µM in assay [2] and more than 10 µM with MCF7.
As to `CCn1cc(-c2nc3ccccc3o2)c(=O)c2cc(F)c(Cl)cc21`, the half-maximal inhibitory concentration (IC50) was 10.2 µM in the assay on KB, 28.9 µM in the assay on Bel-7402 and 78.4 µM with A2780.
As for `CCn1cc(-c2nc3ccccc3[nH]2)c(=O)c2cc(F)c(N3CCN(C)CC3)cc21`, the IC50 in the assay with KB was 36.7 µM.
For `CCn1cc(-c2nc3ccccc3[nH]2)c(=O)c2cc(F)c(N3CCNCC3)nc21`, the IC50 is 2 µM in the assay with KB; 10 µM in assay [1]; more than 10 µM in the assay on THP-1; 9.1 µM in the assay on HepG2; more than 10 µM in the assay on HT-29; more than 10 µM with PC-3. In addition, the IC50 is 4.1 µM in the assay with Bel-7402; 4.8 µM in the assay on A2780; 7.8 µM in the assay with A549; 10 µM in the assay on HeLa; 6.6 µM in the assay with AGS; 7.8 µM in assay [2]. Moreover, the IC50 in the assay with MCF7 is 9.5 µM; in the assay on U-937, more than 10 µM; in the assay with K562, 9.1 µM. Further, the GI50 was 3.3 µM in assay [1]; 6.8 µM in the assay on HepG2; more than 10 µM with HT-29; more than 10 µM with PC-3; 4.9 µM in the assay with A549; 6.4 µM in the assay with HeLa. The GI50 with AGS is 2.1 µM; in [2], 3.7 µM; in the assay with MCF7 it was 8.3 µM.
As for `CCn1cc(-c2nc3ccc([N+](=O)[O-])cc3o2)c(=O)c2cc(F)c(Cl)cc21`, the figures for the IC50 with KB and in the assay with Bel-7402 were 0.5 µM and 1.8 µM, respectively.
With `CCn1cc(-c2nc3ccccc3s2)c(=O)c2cc(F)c(N3CCNCC3)cc21`, the results for the IC50 in the assay with KB, in the assay on Bel-7402 and in the assay with A2780 were 28.7 µM, 24.3 µM and 11.3 µM, respectively.
`CCn1cc(-c2nc3ccc([N+](=O)[O-])cc3[nH]2)c(=O)c2cc(F)c(N3CCN(C)CC3)cc21`: the IC50 in the assay on KB came to 2.5 µM; in the assay with Bel-7402 it was 4.4 µM; with A2780, 4.7 µM.
For the compound `CCn1cc(-c2nc3ccccc3o2)c(=O)c2cc(F)c(N3CCNCC3)nc21`, the figures for the 50% inhibitory concentration (IC50) in the assay with KB, with Bel-7402 and in the assay with A2780 were 11.7 µM, 16.8 µM and 15.3 µM, respectively.
Regarding `CCn1cc(-c2nc3ccc([N+](=O)[O-])cc3s2)c(=O)c2cc(F)c(N3CCNCC3)nc21`, the IC50 in the assay on KB worked out at 179 µM; in the assay with Bel-7402, 24.6 µM; in the assay on A2780, 200 µM.
Turning to `CCn1cc(-c2nc3ccc([N+](=O)[O-])cc3s2)c(=O)c2cc(F)c(N3CCNCC3)cc21`, the half-inhibitory concentration (IC50) with KB turned out to be 0.7 µM; in the assay on Bel-7402, 1.8 µM; in the assay on A2780, 0.7 µM.
`CCn1cc(-c2nc3ccc([N+](=O)[O-])cc3o2)c(=O)c2cc(F)c(N3CCNCC3)nc21`: the IC50 in the assay with KB was 1.8 µM; in assay [1], more than 10 µM; in the assay with THP-1 it was more than 10 µM; in the assay with HepG2, more than 10 µM; with HT-29, more than 10 µM; in the assay on PC-3, 9.8 µM. Moreover, the IC50 in the assay with Bel-7402 is 3 µM; with A549 it was 7.3 µM; with HeLa it was more than 10 µM; in the assay on AGS it was 4.4 µM; in [2], more than 10 µM; with MCF7 it was more than 10 µM. For the same compound, the IC50 in the assay with U-937 and with K562 was more than 10 µM each time. The 50% growth inhibitory concentration (GI50) is more than 10 µM in assay [1]; more than 10 µM in the assay on HepG2; more than 10 µM with HT-29; 5.8 µM with PC-3; 2.1 µM in the assay on A549; more than 10 µM with HeLa. Besides, the GI50 is 2.3 µM with AGS, more than 10 µM in assay [2] and more than 10 µM in the assay on MCF7.
For the compound `CCn1cc(-c2nc3ccccc3s2)c(=O)c2cc(F)c(N3CCNCC3)nc21`, the IC50 with KB amounted to 2.4 µM; in the assay with Bel-7402, 2.4 µM; with A2780, 2.7 µM.
Consider `CCn1cc(-c2nc3ccc([N+](=O)[O-])cc3[nH]2)c(=O)c2cc(F)c(N3CCNCC3)nc21`, for which the half-inhibitory concentration (IC50) was 22.4 µM with KB, 10.8 µM in the assay with Bel-7402 and 12.4 µM in the assay on A2780.
As for `CCn1cc(-c2nc3ccccc3o2)c(=O)c2cc(F)c(N3CCNC(C)C3)c(F)c21` (stereo not drawn), the figures for the IC50 with KB, with Bel-7402 and in the assay with A2780 were 18.9 µM, 5.7 µM and 83.5 µM, respectively.
For the compound `CCn1cc(-c2nc3ccccc3[nH]2)c(=O)c2cc(F)c(N3CCNC(C)C3)c(F)c21` (stereo not drawn), the half-inhibitory concentration (IC50) was 19.1 µM in the assay on KB, 30.2 µM with Bel-7402 and 11.6 µM with A2780.
The matching figures for `CCn1cc(-c2nc3ccccc3s2)c(=O)c2cc(F)c(N3CCN(C)CC3)cc21`: 19 µM, 24 µM and 114 µM.
As for `CCn1cc(-c2nc3ccc([N+](=O)[O-])cc3[nH]2)c(=O)c2cc(F)c(N3CCNCC3)cc21`, the IC50 amounted to 1.1 µM in the assay with KB, 2.1 µM in the assay with Bel-7402 and 1.6 µM with A2780.
For `C[C@H]1COc2c(N3CCN(C)CC3)c(F)cc3c(=O)c(-c4nc5ccccc5s4)cn1c23`, the figures for the IC50 with KB, in the assay with Bel-7402 and in the assay on A2780 were 60.2 µM, 92.2 µM and 26.6 µM, respectively.
Consider `CCn1cc(-c2nc3ccccc3s2)c(=O)c2cc(F)c(N3CCNC(C)C3)c(F)c21` (stereo not drawn), for which the IC50 is 24.3 µM in the assay on KB, 15 µM in the assay on Bel-7402 and 9.8 µM in the assay with A2780.
The like results for `CCn1cc(-c2nc3ccc([N+](=O)[O-])cc3o2)c(=O)c2cc(F)c(N3CCN(C)CC3)cc21` were, in that order, 40.3 µM, 50.2 µM and 39.6 µM.
The matching figures for `CC[C@@]1(O)C(=O)OCc2c1cc1n(c2=O)Cc2cc3cc(O)ccc3nc2-1` [HYDROXYCAMPTOTHECIN]: 0.6 µM, 0.2 µM and 0.7 µM.
